Activity calls are given as the source filed them.
Experiments:
Type in all cases: functional, organism-based
[1] = test system: Candida parapsilosis; experiment: Antifungal activity against Candida parapsilosis ATCC 22019 at 100 ug/ml after 48 hrs by micro broth dilution method
Outline: (§1)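 Broth microdilution in RPMI-1640 (NaHCO3, MOPS, pH 7.0). Compounds are dissolved in DMSO and serially diluted 2-fold to eight concentrations, with stocks of […]. Fungal inocula are 2 × 10³ cfu/mL. Plates are incubated 48 h at 28 °C. The MIC is the lowest concentration with no turbidity, and the highest concentration tested is 100 μg/mL.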

[2] = test system: Aspergillus fumigatus; experiment: Antifungal activity against Aspergillus fumigatus CCTCC AF 93048 at 100 ug/ml after 48 hrs by micro broth dilution method; outline: as §1
[3] = test system: Candida albicans; experiment: Antifungal activity against Candida albicans ATCC MYA-2876 at 100 ug/ml after 48 hrs by micro broth dilution method; outline: as §1

Measured: Activity

C[C@@H]1C[C@H](C)C[C@H](C)[C@@H](O)CC(=O)O[C@H]([C@@H]2CCC[C@H]2C(=O)NCCc2ccccn2)C/C=C/C=C(/C#N)[C@H](O)[C@@H](C)C1
inactive: all assays above

C[C@@H]1C[C@H](C)C[C@H](C)[C@@H](O)CC(=O)O[C@H]([C@@H]2CCC[C@H]2C(=O)N2CCN(CCO)CC2)C/C=C/C=C(/C#N)[C@H](O)[C@@H](C)C1
inactive: all assays above

C[C@@H]1C[C@H](C)C[C@H](C)[C@@H](O)CC(=O)O[C@H]([C@@H]2CCC[C@H]2C(=O)N2CCCCC2)C/C=C/C=C(/C#N)[C@H](O)[C@@H](C)C1
inactive: all assays above

C[C@@H]1C[C@H](C)C[C@H](C)[C@@H](O)CC(=O)O[C@H]([C@@H]2CCC[C@H]2C(=O)N2CCN(Cc3ccccc3)CC2)C/C=C/C=C(/C#N)[C@H](O)[C@@H](C)C1
inactive: all assays above

COC(=O)[C@@H](Cc1cnc[nH]1)NC(=O)[C@@H]1CCC[C@H]1[C@@H]1C/C=C/C=C(/C#N)[C@H](O)[C@@H](C)C[C@H](C)C[C@H](C)C[C@H](C)[C@@H](O)CC(=O)O1
inactive: all assays above

C[C@@H]1C[C@H](C)C[C@H](C)[C@@H](O)CC(=O)O[C@H]([C@@H]2CCC[C@H]2C(=O)OCCN2CCN(C(=O)OCc3ccccc3)CC2)C/C=C/C=C(/C#N)[C@H](O)[C@@H](C)C1
inactive: all assays above

C[C@@H]1C[C@H](C)C[C@H](C)[C@@H](O)CC(=O)O[C@H]([C@@H]2CCC[C@H]2C(=O)OCCN2CCN(C(=O)c3ccccc3)CC2)C/C=C/C=C(/C#N)[C@H](O)[C@@H](C)C1
inactive: all assays above

COc1ccc2[nH]cc(CCNC(=O)[C@@H]3CCC[C@H]3[C@@H]3C/C=C/C=C(/C#N)[C@H](O)[C@@H](C)C[C@H](C)C[C@H](C)C[C@H](C)[C@@H](O)CC(=O)O3)c2c1
inactive: all assays above

C[C@@H]1C[C@H](C)C[C@H](C)[C@@H](O)CC(=O)O[C@H]([C@@H]2CCC[C@H]2C(=O)N2CCNCC2)C/C=C/C=C(/C#N)[C@H](O)[C@@H](C)C1
inactive: all assays above

C[C@@H]1C[C@H](C)C[C@H](C)[C@@H](O)CC(=O)O[C@H]([C@@H]2CCC[C@H]2C(=O)OCCN2CCN(Cc3ccc(Br)cc3)CC2)C/C=C/C=C(/C#N)[C@H](O)[C@@H](C)C1
inactive: all assays above

CCC(=O)NNC(=O)[C@@H]1CCC[C@H]1[C@@H]1C/C=C/C=C(/C#N)[C@H](O)[C@@H](C)C[C@H](C)C[C@H](C)C[C@H](C)[C@@H](O)CC(=O)O1
inactive: all assays above

COC(=O)[C@@H](CC(C)C)NC(=O)[C@@H]1CCC[C@H]1[C@@H]1C/C=C/C=C(/C#N)[C@H](O)[C@@H](C)C[C@H](C)C[C@H](C)C[C@H](C)[C@@H](O)CC(=O)O1
inactive: all assays above

C[C@@H]1C[C@H](C)C[C@H](C)[C@@H](O)CC(=O)O[C@H]([C@@H]2CCC[C@H]2C(=O)OCC2CC2)C/C=C/C=C(/C#N)[C@H](O)[C@@H](C)C1
inactive: all assays above

C[C@@H]1C[C@H](C)C[C@H](C)[C@@H](O)CC(=O)O[C@H]([C@@H]2CCC[C@H]2C(=O)OCc2ccccn2)C/C=C/C=C(/C#N)[C@H](O)[C@@H](C)C1
inactive: all assays above

C[C@@H]1C[C@H](C)C[C@H](C)[C@@H](O)CC(=O)O[C@H]([C@@H]2CCC[C@H]2C(=O)OCCN2CCN(Cc3ccc(F)cc3)CC2)C/C=C/C=C(/C#N)[C@H](O)[C@@H](C)C1
inactive: all assays above

CC(=O)N1CCN(CCOC(=O)[C@@H]2CCC[C@H]2[C@@H]2C/C=C/C=C(/C#N)[C@H](O)[C@@H](C)C[C@H](C)C[C@H](C)C[C@H](C)[C@@H](O)CC(=O)O2)CC1
inactive: all assays above

C[C@@H]1C[C@H](C)C[C@H](C)[C@@H](O)CC(=O)O[C@H]([C@@H]2CCC[C@H]2C(=O)N2CCN(C)CC2)C/C=C/C=C(/C#N)[C@H](O)[C@@H](C)C1
inactive: all assays above

C[C@@H]1C[C@H](C)C[C@H](C)[C@@H](O)CC(=O)O[C@H]([C@@H]2CCC[C@H]2C(=O)OCCN2CCN(Cc3ccc(Cl)cc3)CC2)C/C=C/C=C(/C#N)[C@H](O)[C@@H](C)C1
inactive: all assays above

C[C@@H]1C[C@H](C)C[C@H](C)[C@@H](O)CC(=O)O[C@H]([C@@H]2CCC[C@H]2C(=O)OCCN2CCN(Cc3ccc([N+](=O)[O-])cc3)CC2)C/C=C/C=C(/C#N)[C@H](O)[C@@H](C)C1
inactive: all assays above

C[C@@H]1C[C@H](C)C[C@H](C)[C@@H](O)CC(=O)O[C@H]([C@@H]2CCC[C@H]2C(=O)N2CCOCC2)C/C=C/C=C(/C#N)[C@H](O)[C@@H](C)C1
inactive: all assays above

C[C@@H]1C[C@H](C)C[C@H](C)[C@@H](O)CC(=O)O[C@H]([C@@H]2CCC[C@H]2C(=O)OCCN2CCN(Cc3ccc(F)cc3F)CC2)C/C=C/C=C(/C#N)[C@H](O)[C@@H](C)C1
inactive: all assays above

C[C@@H]1C[C@H](C)C[C@H](C)[C@@H](O)CC(=O)O[C@H]([C@@H]2CCC[C@H]2C(=O)OCCN2CCN(Cc3ccc4ccccc4c3)CC2)C/C=C/C=C(/C#N)[C@H](O)[C@@H](C)C1
inactive: all assays above

COC(=O)[C@@H](Cc1c[nH]c2ccccc12)NC(=O)[C@@H]1CCC[C@H]1[C@@H]1C/C=C/C=C(/C#N)[C@H](O)[C@@H](C)C[C@H](C)C[C@H](C)C[C@H](C)[C@@H](O)CC(=O)O1
inactive: all assays above

COC(=O)[C@@H](Cc1ccccc1)NC(=O)[C@@H]1CCC[C@H]1[C@@H]1C/C=C/C=C(/C#N)[C@H](O)[C@@H](C)C[C@H](C)C[C@H](C)C[C@H](C)[C@@H](O)CC(=O)O1
inactive: all assays above

Cc1ccc(CN2CCN(CCOC(=O)[C@@H]3CCC[C@H]3[C@@H]3C/C=C/C=C(/C#N)[C@H](O)[C@@H](C)C[C@H](C)C[C@H](C)C[C@H](C)[C@@H](O)CC(=O)O3)CC2)cc1
inactive: all assays above

C[C@@H]1C[C@H](C)C[C@H](C)[C@@H](O)CC(=O)O[C@H]([C@@H]2CCC[C@H]2C(=O)NCc2ccccc2)C/C=C/C=C(/C#N)[C@H](O)[C@@H](C)C1
inactive: all assays above

COc1ccc(CCNC(=O)[C@@H]2CCC[C@H]2[C@@H]2C/C=C/C=C(/C#N)[C@H](O)[C@@H](C)C[C@H](C)C[C@H](C)C[C@H](C)[C@@H](O)CC(=O)O2)cc1
inactive: all assays above

COC(=O)[C@@H](CCSC)NC(=O)[C@@H]1CCC[C@H]1[C@@H]1C/C=C/C=C(/C#N)[C@H](O)[C@@H](C)C[C@H](C)C[C@H](C)C[C@H](C)[C@@H](O)CC(=O)O1
inactive: all assays above

C[C@@H]1C[C@H](C)C[C@H](C)[C@@H](O)CC(=O)O[C@H]([C@@H]2CCC[C@H]2C(=O)OCCN2CCN(Cc3ccccc3)CC2)C/C=C/C=C(/C#N)[C@H](O)[C@@H](C)C1
inactive: all assays above

C[C@@H]1C[C@H](C)C[C@H](C)[C@@H](O)CC(=O)O[C@H]([C@@H]2CCC[C@H]2C(=O)N2CCCC2)C/C=C/C=C(/C#N)[C@H](O)[C@@H](C)C1
inactive: all assays above

C[C@@H]1C[C@H](C)C[C@H](C)[C@@H](O)CC(=O)O[C@H]([C@@H]2CCC[C@H]2C(=O)OCCN2CCNCC2)C/C=C/C=C(/C#N)[C@H](O)[C@@H](C)C1
inactive: all assays above

COc1ccc(N2CCN(C(=O)[C@@H]3CCC[C@H]3[C@@H]3C/C=C/C=C(/C#N)[C@H](O)[C@@H](C)C[C@H](C)C[C@H](C)C[C@H](C)[C@@H](O)CC(=O)O3)CC2)cc1
inactive: all assays above

C[C@@H]1C[C@H](C)C[C@H](C)[C@@H](O)CC(=O)O[C@H]([C@@H]2CCC[C@H]2C(=O)OCCc2ccccc2)C/C=C/C=C(/C#N)[C@H](O)[C@@H](C)C1
inactive: all assays above

CC(=O)CN1CCN(CCOC(=O)[C@@H]2CCC[C@H]2[C@@H]2C/C=C/C=C(/C#N)[C@H](O)[C@@H](C)C[C@H](C)C[C@H](C)C[C@H](C)[C@@H](O)CC(=O)O2)CC1
inactive: all assays above

Reference: ChEMBL document CHEMBL4382218, “Design, synthesis and antifungal evaluation of borrelidin derivatives” (Bioorg Med Chem, 2018)
